Measured values: ChEMBL document CHEMBL3351414, “Novel 9'-substituted-noscapines: synthesis with Suzuki cross-coupling, structure elucidation and biological evaluation” (Eur J Med Chem, 2014)
Calls of active or inactive are those of the source. The rule behind the calls is not given here.

What was measured:
[1] = test system: HeLa; assay: Downregulation of cyclin B protein level in human HeLa cells at 25 uM after 48 hrs by Western blot analysis; type: functional, cell-based
Summary of the method: (§1)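 HeLa cells treated 24 or 48 h at 25 µM, then washed in PBS and lysed 30 min on ice. 20 µg protein per lane was resolved on 7.5–15% SDS-PAGE and blotted to PVDF. Blots were probed for cyclin B, p-cdc2 Tyr15, cdc25C and γH2A.X, with β-actin reprobe as loading control and ECL detection.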

[2] = Antiproliferative activity against human RS4:11 cells assessed as reduction in cell viability after 72 hrs by MTT assay; type: functional, cell-based; details: RS4-11, 72 h
Summary of the method: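 Cells kept in RPMI-1640 (Jurkat, SEM, RS4;11) or DMEM (A549, HeLa, IGROV-1, HT-29) with 10% FBS plus penicillin/streptomycin. 8×10^3 cells per well were left 18 h at 37 °C in 5% CO2. Medium was then replaced with fresh medium holding graded compound concentrations from 10 mM DMSO stocks. Cells were incubated 72 h and viability read by MTT. IC50 is the mean ± SEM from dose–response curves of at least three independent experiments.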

[3] = test system: HeLa; assay: Downregulation of cdc25c protein level in human HeLa cells at 25 uM after 24 hrs by Western blot analysis; type: functional, cell-based; details: in the assay text read “after 48 hrs” for “after 24 hrs”; summary of the method: as §1
[4] = test system: HeLa; assay: Induction of DNA damage in human HeLa cells assessed as increase in phosphorylated form of histone gamma-H2A.X level at 25 uM after 24 hrs by Western blot analysis; type: functional, cell-based; summary of the method: as §1
[5] = test system: HeLa; assay: Induction of apoptosis in human HeLa cells assessed as reduction in Mcl-1 expression at 25 uM after 24 hrs by Western blot analysis; type: functional, cell-based
Summary of the method: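 HeLa cells treated 24 or 48 h at 25 µM, then lysed. 20 µg protein per lane was run on SDS-PAGE and transferred to PVDF. Membranes were probed 2 h at room temperature for cleaved caspase-9, caspase-3, cleaved PARP, Bcl-2, Mcl-1 or Bax, with peroxidase secondary antibody and ECL. β-Actin reprobe served as loading control.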

[6] = test system: Jurkat; assay: Cell cycle arrest in human Jurkat cells assessed as accumulation at G2/M phase after 24 hrs by flow cytometry; type: functional, cell-based
Summary of the method: (§2)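 5×10^5 HeLa or Jurkat cells exposed to graded compound concentrations for 24 h. Cells were fixed in ice-cold 70% ethanol, lysed with RNase A/0.1% Triton X-100 buffer and stained with propidium iodide. DNA content was read by flow cytometry. Phase percentages are mean ± SEM of three independent experiments.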

[7] = test system: HeLa; assay: Upregulation of aurora kinase A protein level in human HeLa cells at 25 uM after 24 hrs by Western blot analysis; type: functional, cell-based
[8] = test system: HeLa; assay: Upregulation of cdc25c protein level in human HeLa cells at 25 uM after 24 hrs by Western blot analysis; type: functional, cell-based
[9] = test system: HeLa; assay: Induction of apoptosis in human HeLa cells assessed as ROS production at 6.2 to 50 uM after 24 to 48 hrs using H2-DCFDA -based flow cytometry relative to control; type: functional, cell-based
Summary of the method: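 HeLa cells incubated 24 or 48 h at the indicated concentrations, stained with H2-DCFDA and analysed by flow cytometry. Data are mean ± SEM of three independent experiments.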

[10] = test system: HeLa; assay: Upregulation of cyclin B protein level in human HeLa cells at 25 uM after 24 hrs by Western blot analysis; type: functional, cell-based
[11] = test system: Jurkat; assay: Cell cycle arrest in human Jurkat cells assessed as accumulation at G2/M phase at 10 to 25 uM after 24 hrs by flow cytometry; type: functional, cell-based; summary of the method: as §2
[12] = test system: HeLa; assay: Downregulation of phosphorylated form of cdc25c protein level in human HeLa cells at 25 uM after 24 hrs by Western blot analysis; type: functional, cell-based; summary of the method: as §1
[13] = test system: HeLa; assay: Effect on PCM1 protein in human HeLa cells assessed as accumulation of pericentriolar material at 25 uM after 24 hrs by immunofluorescence microscopy; type: functional, cell-based
Summary of the method: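 After 24 h at 25 µM, HeLa cells were stained with anti-PCM1 and Alexa-conjugated secondary antibody, with phalloidin-tetramethylrhodamine B for actin and DAPI for nuclei. Cells were imaged by confocal microscopy at 60×.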

[14] = test system: CA46; assay: Cell cycle arrest in human CA46 cells assessed as accumulation at G2/M phase at 5 times IC50 by flow cytometry; type: functional
[15] = test system: CA46; assay: Antiproliferative activity against human CA46 cells assessed as reduction in cell viability after 72 hrs by MTT assay; type: functional, cell-based; details: CA46, 72 h
[16] = test system: HeLa; assay: Disruption of microtubule network in human HeLa cells assessed as induction of spherical morphology at 25 uM after 24 hrs by immunofluorescence microscopy; type: cell-based
Summary of the method: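 HeLa cells exposed 24 h at 25 µM, fixed in cold 4% formaldehyde for 15 min, and stained with anti-β-tubulin plus Alexa-conjugated secondary antibody, with DAPI counterstain. Cells were imaged by confocal microscopy.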

[17] = test system: CA46; assay: Cell cycle arrest in human CA46 cells assessed as reduction in mitotic index by Giemsa staining method relative to control; type: functional; parameters: scale not given: the % may be the effect or the level left
Summary of the method: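 CA46 Burkitt lymphoma cells grown in RPMI 1640 with 17% FBS and 2 mM L-glutamine at 37 °C, 5% CO2, treated 16 h. Cells were swollen 10 min in half-strength PBS, fixed in 0.5% acetic acid–1.5% ethanol, then spread from 25% acetic acid/75% ethanol. Slides were Giemsa-stained. Mitotic cells were those with condensed chromosomes and no nuclear membrane, with ≥200 cells counted per condition.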

[18] = target: Tubulin (Bos taurus, UniProt Q6B856+Q862L2+Q862F3); assay: Displacement of [3H]colchicine from bovine brain tubulin assessed as rate of assembly after 10 mins by liquid scintillation counting
[19] = test system: HeLa; assay: Induction of DNA damage in human HeLa cells assessed as increase in phosphorylated form of histone gamma-H2A.X level at 25 uM after 48 hrs by Western blot analysis; type: functional, cell-based; summary of the method: as §1

Row | Structure (SMILES) | Activity [1] | IC50 [2] | Activity [3] | Activity [4] | Activity [5] | Activity [6] | Activity [7] | Activity [8] | Activity [9] | Activity [10] | Activity [11] | Activity [12] | Activity [13] | Activity [14] | IC50 [15] | Activity [16] | Activity [17] | IC50 [18] | Activity [19]
1 | COc1ccc2c(c1OC)C(=O)O[C@@H]2[C@H]1c2c(c(-c3ccc(C)cc3)c3c(c2OC)OCO3)CCN1C | Active | 16.4 µM | Active | Active | inactive | Dose-dependent effect | Active | Active | Active | Active | Active | Active | – | – | – | – | – | – | –
2 | COc1ccc2c(c1OC)C(=O)O[C@@H]2[C@H]1c2c(c(C)c3c(c2OC)OCO3)CCN1C | – | 15.8 µM | – | Active | Active | Dose-dependent effect | Active | – | Active | Active | Active | Active | Active | >80% | 18 µM | 70% | 38% | – | –
3 | COc1ccc2c(c1OC)C(=O)O[C@@H]2[C@H]1c2c(c(Br)c3c(c2OC)OCO3)CCN1C | – | 1.4 µM | Active | – | Active | Dose-dependent effect | – | – | Active | – | – | Active | Active | – | – | 70% | – | > 400 µM | Active
